Experiments:
Assay type in all cases: ADME, organism-based
Conditions in all cases: in vivo, 0.5 h; call rule not given here
Heart = assay: Biodistribution in LPS treated BALB/c mouse anti-collagen antibody-induced arthritis model heart at 9 to 12 MBq, iv after 30 mins by PET analysis
Summary of the method: (§1)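 Male BALB/c mice, 6–7 wk. Arthritis induced with an iv anti-type II collagen mAb cocktail (1.5 mg), then ip LPS (30 μg) on day 3; mice used 4 days after LPS with a score of 3 in each limb. Enantiomer given as an iv bolus (<0.18 nmol, in saline). Dynamic PET for 30 min under isoflurane. VOIs drawn on ankles and heart; SUV time-activity curves. Each mouse received both isomers 5 h apart.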

Urinary bladder = assay: Biodistribution in mouse bladder at 9 to 12 MBq, iv after 30 mins by PET analysis
Summary of the method: (§2)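 Normal male BALB/c mice, 6–7 wk, under isoflurane with a heating pad. Each enantiomer given as a 0.2 mL iv bolus (<0.18 nmol) diluted in saline. PET acquired for 30 min in 13 frames and reconstructed by FBP without attenuation correction. Regional radioactivity taken from VOI analysis of time-activity curves.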

Liver = assay: Biodistribution in mouse liver at 9 to 12 MBq, iv after 30 mins by PET analysis; summary of the method: as §2
Mus musculus [1] = assay: Biodistribution in mouse cerebrum at 9 to 12 MBq, iv after 30 mins by PET analysis; summary of the method: as §2
Plasma [2] = assay: Drug level in mouse plasma assessed as [11C]-ibuprofen level at 70 to 125 MBq, iv after 30 mins by HPLC analysis
Summary of the method: (§3)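 Normal mice, 20–25 g, n = 3 per isomer; iv dose <0.43 nmol. Decapitated at 30 min. Heparinized blood centrifuged to plasma; plasma radioactivity counted in a dose calibrator as % dose/mL. Plasma deproteinized with 2 volumes of ethanol and filtered, then run on chiral reversed-phase OJ-RH HPLC with radiodetection. Peaks identified by co-injected unlabeled ibuprofen; fractions decay- and baseline-corrected; mean ± SD.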

Plasma [3] = assay: Drug level in mouse plasma assessed as fraction of metabolites level at 70 to 125 MBq, iv after 30 mins by HPLC analysis; summary of the method: as §3
Plasma [4] = assay: Drug level in mouse plasma at 70 to 125 MBq, iv after 30 mins by HPLC analysis; summary of the method: as §3
Plasma [5] = assay: Drug level in mouse plasma assessed as radioactivity of [11C]-ibuprofen at 70 to 125 MBq, iv after 30 mins by HPLC analysis; summary of the method: as §3
Kidney = assay: Biodistribution in mouse kidney at 9 to 12 MBq, iv after 30 mins by PET analysis; summary of the method: as §2
Mus musculus [6] = assay: Biodistribution in LPS treated BALB/c mouse anti-collagen antibody-induced arthritis model ankle of hindlimb at 9 to 12 MBq, iv after 30 mins by PET analysis relative to normal mouse; summary of the method: as §1
Mus musculus [7] = assay: Biodistribution in LPS treated BALB/c mouse anti-collagen antibody-induced arthritis model arthritic joints at 9 to 12 MBq, iv after 30 mins by PET analysis; summary of the method: as §1
Plasma [8] = assay: Drug level in mouse plasma assessed as (S)-[11C]-ibuprofen level at 70 to 125 MBq, iv after 30 mins by HPLC analysis; summary of the method: as §3
Plasma [9] = assay: Drug level in mouse plasma assessed as (R)-[11C]-ibuprofen level at 70 to 125 MBq, iv after 30 mins by HPLC analysis; summary of the method: as §3

Drug uptake (Heart)	Drug uptake (Urinary bladder)	Drug uptake (Liver)	Drug uptake (Mus musculus [1])	Drug uptake (Plasma [2])	Drug uptake (Plasma [3])	Drug uptake (Plasma [4])	Drug uptake (Plasma [5])	Drug uptake (Kidney)	fold change (FC) (Mus musculus [6])	Drug uptake (Mus musculus [7])	Drug uptake (Plasma [8])	Drug uptake (Plasma [9])	Structure (SMILES)
Not Active	Active	Active	Active	75%	25%	8.3 %ID/ml	5.9 %ID/ml	Active	> 2	Active	52%	23%	CC(C)Cc1ccc([C@@H]([11CH3])C(=O)O)cc1
Not Active	Active	Active	Active	66%	34%	8.9 %ID/ml	6.2 %ID/ml	Active	> 2	Active	65%	0.78%	CC(C)Cc1ccc([C@H]([11CH3])C(=O)O)cc1

From ChEMBL document CHEMBL1777771, “Efficient synthesis and chiral separation of 11C-labeled ibuprofen assisted by DMSO for imaging of in vivo behavior of the individual isomers by positron emission tomography” (Bioorg Med Chem, 2011)
